Results: publication PMC5831081 (Biochemistry, 2017)
Positions count from the first letter of the chain named. Several values for one entry are separate records, joined by “and”; a condition that tells them apart may be missing. Equal entries are not always repeated.

Columns and labels:
CYP2B4 [1] = biological target: T1, CYP2B4 (Oryctolagus cuniculus, UniProt P00178, H226Y); experiment: NADPH-dependent 7-EFC O-deethylation enzyme inhibition assay; type: biochemical, rabbit; details: for mechanism of inhibition: CYP2B4, non-linear regression analysis
T1 sequence (P00178 with tags, fused parts or gaps H226Y): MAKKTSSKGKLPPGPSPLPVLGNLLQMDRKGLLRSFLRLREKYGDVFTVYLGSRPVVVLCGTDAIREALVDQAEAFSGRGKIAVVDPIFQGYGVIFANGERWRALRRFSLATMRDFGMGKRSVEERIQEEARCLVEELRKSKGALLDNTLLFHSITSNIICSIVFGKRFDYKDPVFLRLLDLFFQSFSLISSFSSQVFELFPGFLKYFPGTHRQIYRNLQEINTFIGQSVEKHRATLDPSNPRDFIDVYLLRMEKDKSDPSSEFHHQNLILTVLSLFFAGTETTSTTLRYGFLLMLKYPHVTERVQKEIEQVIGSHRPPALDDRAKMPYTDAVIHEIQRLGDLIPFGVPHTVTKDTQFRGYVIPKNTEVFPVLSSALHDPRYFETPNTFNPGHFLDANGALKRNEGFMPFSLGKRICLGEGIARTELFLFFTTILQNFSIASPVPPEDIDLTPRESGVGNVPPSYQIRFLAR

CYP2B6 [2] = biological target: T2, CYP2B6 (Homo sapiens, UniProt P20813, K262R/Y226H); experiment: as above; type: biochemical; details: for mechanism of inhibition: CYP2B6, non-linear regression analysis; for IC50: NADPH-based IC50, CYP2B6
T2 sequence (P20813 with tags, fused parts or gaps Y226H/K262R limits assumed): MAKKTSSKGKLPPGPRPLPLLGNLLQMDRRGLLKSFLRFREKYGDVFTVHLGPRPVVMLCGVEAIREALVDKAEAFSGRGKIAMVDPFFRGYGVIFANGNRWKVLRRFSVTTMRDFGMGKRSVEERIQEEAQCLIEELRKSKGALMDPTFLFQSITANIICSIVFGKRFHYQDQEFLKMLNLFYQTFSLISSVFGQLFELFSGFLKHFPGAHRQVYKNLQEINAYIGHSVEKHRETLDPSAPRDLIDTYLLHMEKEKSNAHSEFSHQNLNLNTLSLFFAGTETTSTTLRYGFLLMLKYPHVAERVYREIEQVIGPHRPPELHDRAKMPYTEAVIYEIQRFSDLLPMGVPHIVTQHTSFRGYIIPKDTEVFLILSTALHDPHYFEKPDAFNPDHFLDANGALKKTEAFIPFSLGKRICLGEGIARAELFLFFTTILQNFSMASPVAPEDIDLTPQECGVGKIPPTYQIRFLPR

CYP2B6 L363V [3] = biological target: T3, CYP2B6 L363V (Homo sapiens, UniProt P20813, K262R/L363V/Y226H); experiment: as above; type: biochemical
T3 sequence (P20813 with tags, fused parts or gaps Y226H/K262R/L363V limits assumed): T2 sequence (P20813 with tags, fused parts or gaps Y226H/K262R limits assumed) with L344V

CYP2B4 [4] = biological target: T1, CYP2B4; experiment: NADPH oxidation assay; type: biochemical, rabbit; details: CYP:POR:cyt b5 1:4:2, 20 μM inhibitor, 37 °C
Summary of the method: (§1)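 Purified CYP2B was reconstituted with POR and cyt b5 at CYP:POR:cyt b5 1:4:2, or 0:4:2 for the partner-only control. Mixtures contained ligand (20 µM unless stated) and 1% acetone in 300 µL. After 5 min preincubation at 37 °C, 0.2 mM NADPH was added. NADPH consumption was recorded kinetically as the A340 decrease (ε 6.22 mM-1 cm-1). Rates are nmol/min/nmol P450, mean ± SD of three independent experiments.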

CYP2B6 [5] = biological target: T2, CYP2B6; experiment: Spectral binding titration; details: for Kd: KS
human CYP2B6 = experiment: Spectral binding titration; details: CYP2B6 spectral titration, with vs without POR
CYP2B4 I363V [6] = biological target: T4, CYP2B4 I363V (Oryctolagus cuniculus, UniProt P00178, H226Y/I363V); details: CYP2B4 I363V valine mutant
T4 sequence (P00178 with tags, fused parts or gaps H226Y/I363V limits assumed): T1 sequence (P00178 with tags, fused parts or gaps H226Y) with I344V

CYP2B6 L363V [7] = biological target: T3, CYP2B6 L363V; details: CYP2B6 L363V valine mutant
rat CYP2B1 = biological target: T5, rat CYP2B1 (Rattus norvegicus, UniProt P00176); experiment: Spectral binding titration; details: spectral binding titrations
T5 sequence (P00176 1-491): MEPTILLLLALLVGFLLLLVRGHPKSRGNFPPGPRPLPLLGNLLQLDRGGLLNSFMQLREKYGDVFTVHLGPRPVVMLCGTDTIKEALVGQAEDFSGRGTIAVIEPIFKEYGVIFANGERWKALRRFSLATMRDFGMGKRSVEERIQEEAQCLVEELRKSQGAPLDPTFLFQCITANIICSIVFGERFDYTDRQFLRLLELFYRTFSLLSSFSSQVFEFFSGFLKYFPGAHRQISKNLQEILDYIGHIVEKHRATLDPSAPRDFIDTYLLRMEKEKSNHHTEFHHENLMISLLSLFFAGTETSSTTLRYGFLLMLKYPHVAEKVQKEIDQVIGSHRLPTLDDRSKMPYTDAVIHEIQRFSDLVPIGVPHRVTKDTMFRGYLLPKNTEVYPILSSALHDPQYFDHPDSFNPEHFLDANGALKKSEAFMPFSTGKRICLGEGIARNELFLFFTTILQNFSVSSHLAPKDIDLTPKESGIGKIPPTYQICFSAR

rabbit CYP2B4 = biological target: T6, rabbit CYP2B4 (Oryctolagus cuniculus, UniProt P00178, A26S/E2A/G22K/H226Y/H23K/H27K/K25S/P24T/R29K); experiment: Spectral binding titration; details: spectral binding titrations
T6 sequence (P00178 with tags, fused parts or gaps H226Y limits assumed): T1 sequence (P00178 with tags, fused parts or gaps H226Y)

POR:cyt b5 = POR:cyt b5 (Rattus norvegicus, UniProt P00173+P00388); experiment: NADPH oxidation assay, redox partners only; type: biochemical; details: control POR:cyt b5=4:2 without CYP; 20 μM 4-CPI; 37 °C
Summary of the method: as §1

CYP2B6 [8] = biological target: T2, CYP2B6; experiment: Cumene hydroperoxide; type: biochemical; details: for IC50: CuOOH-based IC50, CYP2B6
Summary of the method: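 Purified CYP2B6 was tested alone or with cyt b5 (CYP:cyt b5 1:2) in HEPES buffer at 37 °C, with 7-EFC near KM and varying test compound. Reactions started with 0.5 mM cumene hydroperoxide. For kinetics, 7-HFC formation was followed continuously in stirred 500 µL of 0–200 µM 7-EFC. Initial-slope rates were fitted to Michaelis–Menten. IC50 came from a four-parameter logistic fit. Mean ± SD, n=3.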

CYP2B1 = biological target: T7, CYP2B1 (Rattus norvegicus, UniProt P00176); experiment: NADPH-dependent 7-EFC O-deethylation kinetics; type: biochemical
T7 sequence (P00176 1-491): T5 sequence (P00176 1-491)
Summary of the method: (§2)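 Purified CYP2B was reconstituted with POR and cyt b5 (molar 1:4:2 or 1:4:0), 2.5–5 pmol CYP, in 100 µL HEPES pH 7.4 with 7-EFC at 37 °C. After 5 min preincubation, 1 mM NADPH was added. After 5 min, reactions were quenched with ice-cold acetonitrile and diluted into 0.1 M Tris pH 9.0. 7-HFC was measured by fluorescence (ex 410/em 510 nm) against a daily 0–50 µM 7-HFC standard curve.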

CYP2B4 I363V [9] = biological target: T4, CYP2B4 I363V; experiment: NADPH-dependent 7-EFC O-deethylation kinetics; type: biochemical, rabbit
Summary of the method: as §2

CYP2B6 [10] = biological target: T2, CYP2B6; experiment: Incubation of POA with CYP2B6, UPLC-MS search for oxidative metabolites; type: in vitro ADME; details: POA incubated with CYP2B6, with or without NADPH
[11] = KI, CYP2B6, CYP:POR:cyt b5 1:4:2, 0-200 μM 7-EFC, 37 °C
[12] = Ki,app (Cheng-Prusoff from IC50), CYP2B6, absence of cyt b5
[13] = Ki,app (Cheng-Prusoff from IC50), CYP2B6, presence of cyt b5
[14] = CYP2B6, with POR (1 μM CYP, 4 μM POR), HEPES buffer
[15] = CYP2B6, without POR, HEPES buffer
[16] = CYP2B6, without POR, sucrose buffer

POR:cyt b5, sequence (P00388 whole entry): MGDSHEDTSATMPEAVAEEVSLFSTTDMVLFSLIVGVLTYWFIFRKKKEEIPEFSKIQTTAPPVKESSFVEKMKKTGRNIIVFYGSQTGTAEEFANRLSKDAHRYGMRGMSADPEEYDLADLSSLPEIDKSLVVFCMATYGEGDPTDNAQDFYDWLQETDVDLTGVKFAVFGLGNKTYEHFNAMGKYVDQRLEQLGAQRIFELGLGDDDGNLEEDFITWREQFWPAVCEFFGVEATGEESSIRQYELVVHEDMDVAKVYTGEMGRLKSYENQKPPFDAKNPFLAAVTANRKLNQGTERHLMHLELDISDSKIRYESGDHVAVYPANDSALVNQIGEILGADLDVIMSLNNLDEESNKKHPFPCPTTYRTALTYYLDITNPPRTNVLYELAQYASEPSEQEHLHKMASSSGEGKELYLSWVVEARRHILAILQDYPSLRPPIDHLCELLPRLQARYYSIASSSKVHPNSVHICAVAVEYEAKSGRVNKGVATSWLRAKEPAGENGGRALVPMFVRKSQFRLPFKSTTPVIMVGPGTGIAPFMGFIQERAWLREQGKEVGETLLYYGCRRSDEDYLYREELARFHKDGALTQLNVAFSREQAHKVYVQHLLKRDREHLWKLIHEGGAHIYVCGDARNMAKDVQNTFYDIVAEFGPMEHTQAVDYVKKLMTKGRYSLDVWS
POR:cyt b5, sequence (P00173 whole entry): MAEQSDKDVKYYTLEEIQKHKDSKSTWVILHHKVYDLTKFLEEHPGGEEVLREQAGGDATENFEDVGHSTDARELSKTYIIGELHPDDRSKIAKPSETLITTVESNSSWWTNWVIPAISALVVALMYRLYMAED

Row | SMILES | Ki (CYP2B4 [1]) [nM] | mechanism of inhibition (CYP2B4 [1]) | mechanism of inhibition (CYP2B6 [2]) | Ki (CYP2B6 [2]; [11]) [nM] | Ki (CYP2B6 [2]; [12]) [nM] | Ki (CYP2B6 [2]; [13]) [nM] | IC50 (CYP2B6 [2]; CYP:POR (no cyt b5)) [nM] | IC50 (CYP2B6 [2]; CYP:POR:cyt b5) [nM] | Ki (CYP2B6 L363V [3]) [nM] | NADPH oxidation rate (CYP2B4 [4]) [nmol/min/nmolP450] | Type-II (%) (CYP2B6 [5]; [14]) | Type-II (%) (CYP2B6 [5]; [15]) | Type-II (%) (CYP2B6 [5]; [16]) | Kd (CYP2B6 [5]; [14]) [nM] | Kd (CYP2B6 [5]; [15]) [nM] | Kd (CYP2B6 [5]; [16]) [nM] | fold increase of KS (decrease in affinity) on including POR (human CYP2B6) | further results
1 | Nc1ccc(Oc2cc(Cl)c(Cl)cc2Cl)cc1 [2′4′5′TCPOA, 4-(2′,4′,5′-trichlorophenoxy)aniline] | 370 ± 40 | competitive inhibitors | competitive inhibitors | 640 ± 80 | 1800 | 220 | 3700 ± 300 | 430 ± 40 | 750 ± 100 | 20±1 | 17±3 | 19±1 | 9±1 | 8100 ± 1700 | 1400 ± 400 | 700 ± 300 | 4-6 fold | fold increase of KS (decrease in affinity) on including POR (human CYP2B6; listed as 2′4′5′-TCPOA): 5.8 fold
2 | Nc1ccc(Cc2ccc(Cl)cc2Cl)cc1 [2′4′DCBA, 4-[(2′,4′-dichlorophenyl)methyl]aniline] | – | – | – | – | – | – | – | – | – | – | – | – | – | – | – | – | – | relative affinity among the congeners (CYP2B4 I363V [6]): highest affinity; relative affinity among the congeners (CYP2B6 L363V [7]): highest affinity; relative affinity among the ligands tested (rat CYP2B1): highest affinity; relative affinity among the ligands tested (rabbit CYP2B4): highest affinity; relative affinity among the ligands tested (CYP2B6 [5]; spectral binding titrations, CYP2B6): highest affinity
3 | Clc1ccc(-c2c[nH]cn2)cc1 [4-CPI, 4-(4-chlorophenyl)imidazole, reference compound] | – | – | – | – | – | – | – | – | – | 10±1 | – | – | – | – | – | – | – | NADPH oxidation rate (POR:cyt b5): 12±1 nmol/min/nmolP450
4 | CCOc1ccc2c(C(F)(F)F)cc(=O)oc2c1 [7-EFC, 7-Ethoxy-4-(trifluoromethyl)coumarin, reference compound] | – | – | – | – | – | – | – | – | – | – | – | – | – | – | – | – | – | kcat of 7-EFC O-deethylation (CYP2B6 [8]; CYP2B6 with CuOOH): 0.007 s⁻¹; Km (CYP2B6 [8]; human, CYP2B6 enzyme with cumene hydroperoxide, pH 7.4): 56 µM; Michaelis constant for 7-EFC (CYP2B1): ~ 120 μM; Michaelis constant for 7-EFC (CYP2B4 I363V [9]): ~ 120 μM
5 | Nc1ccc(Oc2ccccc2)cc1 [POA, 4-(phenoxy)aniline] | 1300 ± 650 | competitive inhibitors | competitive inhibitors | 13000 ± 1900 | 7500 | 13500 | 15000 ± 1000 | 27000 ± 5000 | 67000 ± 10000 | 33±2 | 9.2±3.3 | 16±1 | 26±1 | 2800 ± 1400 | 670 ± 360 | 1200 ± 200 | 4.2 fold and 4-6 fold | fold increase of IC50 by cyt b5 (CYP2B6 [2]; CYP2B6, NADPH-driven, with vs without cyt b5): 1.8 fold; mechanism of inhibition (CYP2B6 L363V [3]; CYP2B6 L363V, non-linear regression analysis): non-competitive inhibitor; IC50 (CYP2B6 [8]; CYP alone): 38000 ± 7000 nM; IC50 (CYP2B6 [8]; CYP:cyt b5): 44000 ± 14000 nM; CYP-mediated oxidative metabolites identified by UPLC-MS (CYP2B6 [10]): no potential CYP-mediated oxidative metabolites
